Hits are enriched below; roughly 4.8% of the tested compounds scored in any of these assays.
HSF1 activator: HSF-1 activators, primary screen, NIH3T3-HGL cells, MG132 stress, luminescence, single point; NIH3T3-HGL HSF-1 luciferase reporter, 8 h; 100% = twice DMSO control signal; activation, % at 9 µM; 300,000 tested, 1.7% active;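 active means mean replicate activation of at least 50% with a set share of replicates each reaching 50%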;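 further: 0% = median of the neutral control wells and 100% = twice that signal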
HSF1 inhib: HSF1 inhibitors in luciferase reporter cells, primary screen, cell-based, NIH3T3, luminescence | NIH3T3-HGL HSE-luciferase, MG132-induced, luminescence 8 h; stronger effect = lower value | activity change, negative = inhibition, % at 7.5 µM (by protocol) | 300,000 tested, 0.77% active | AID 2098, 2009;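 active means more than half of replicate wells show activity change below -50%, luminescence cut by over half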;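 further: luciferase reports HSF-1 transcriptional activity via heat shock element; 0% = median of DMSO wells and -100% = zero luminescence signal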
GPR7 antagonist: GPR7 receptor antagonists, primary screen, cell-based, fluorescence, single concentration; 290,000 tested, 1.1% active; AID 1861, 2009; GPR7-expressing cells, fluorescence antagonist assay; inhibition, % at 4.4 µM; Neuropeptides B/W receptor type 1 (Homo sapiens), P48145; in the data active means inhibition above about 16%, passing the limit was not always enough;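 further: cells stimulated with the agonist NPW; 0% = agonist with vehicle and 100% = vehicle without agonist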
Target sequence (P48145 whole entry, looked up): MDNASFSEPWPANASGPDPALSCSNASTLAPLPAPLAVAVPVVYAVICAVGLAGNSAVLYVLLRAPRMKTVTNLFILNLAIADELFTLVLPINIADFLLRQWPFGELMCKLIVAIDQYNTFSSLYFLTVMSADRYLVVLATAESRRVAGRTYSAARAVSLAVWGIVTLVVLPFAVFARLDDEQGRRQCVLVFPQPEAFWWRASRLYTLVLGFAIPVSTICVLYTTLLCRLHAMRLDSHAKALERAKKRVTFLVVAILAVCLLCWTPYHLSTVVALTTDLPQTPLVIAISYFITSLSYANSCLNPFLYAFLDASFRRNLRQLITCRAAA
T cruzi inh: inhibitors of intracellular T. cruzi growth, primary screen, luminescence, NIH3T3 host cells | 300,000 tested, 1.4% active | AID 1885, 2009 | T. cruzi beta-gal in NIH3T3, 90 h | inhibition, % (test concentration not listed);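 active means mean inhibition across valid replicates above about 55%, limit read from the data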;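 further: signal also drops with host cell toxicity which is not excluded here; 0% = plate median of DMSO wells and 100% = zero luminescence signal; higher percent means less beta-gal luminescence so fewer parasites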
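Material: NIH/3T3 host cells with β-galactosidase reporter T. cruzi; Input: 5,000 host fibroblasts per well; Medium: DMEM, 2% fetal bovine serum; Compound: 50 nL DMSO compound solution per well; Schedule: 3 h host attachment, then at least 90 h co-culture; Detection: luminescent β-galactosidase signal after 60 min lysis.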
Jurkat NFkB inh: inhibitors of induced NF-kB luciferase reporter, primary screen, TCR NF-kB activation inhibitor project, cell-based, luminescence, uHTS; AID 435003, 2010; Jurkat, PMA/ionomycin-induced NF-kB luciferase reporter; 330,000 tested, 0.53% active; inhibition, % at 4 µM; in the data active means inhibition above about 50%
697 NFkB inh: inhibitors of PMA/ionomycin-induced NF-kB reporter, 697 cells, primary screen, B-cell NF-kB inhibitor project, cell-based, luminescence, uHTS; 330,000 tested, 0.33% active; inhibition, % at 4 µM; 697 B-cell NF-kB luciferase reporter, 16 h; in the data active means inhibition above about 35%
* hit, by the source's call; · = no result given.

SMILES | HSF1 activator | HSF1 inhib | GPR7 antagonist | T cruzi inh | Jurkat NFkB inh | 697 NFkB inh
O=C1Nc2ccccc2Oc2cc([N+](=O)[O-])ccc21 | 11.6 | -8.1 | -4.2 | 66.8* | -6.9 | 16.2
CCOC(=O)CN1C(=O)N[C@@H](c2ccccc2)[C@H](C(C)=O)[C@H]1C | -18.5 | -0.3 | · | 2.8 | -7.5 | 0.1
O=C(N/N=C/c1cc(Br)cs1)c1ccc2c(c1)OCCO2 | 57.3* | 22.3 | -3.6 | -6.0 | -11.7 | -162.3
CCCCCC(=O)NC(=S)NC1C2CC3CC(C2)CC1C3 (stereo not given) | -5.9 | 5.8 | -10.8 | 29.7 | 3.0 | -47.0
CC(C)Cc1ccc(CN2CCCC(NC(=O)CSc3nncn3C)C2)cc1 (stereo not given) | 1.5 | -1.5 | -4.5 | 55.0* | 2.0 | -15.2
COc1ccc(NC(=O)CN2C(=O)c3ccccc3S2(=O)=O)cc1S(=O)(=O)N1CCOCC1 | · | · | · | · | 11.2 | 19.5
COC(=O)C1CCN(CC(=O)Nc2cc(Cl)ccc2OC)CC1 | -10.2 | -6.8 | -3.3 | 54.8* | 1.7 | 1.1
CCOCCCNC(=O)CSCc1nc(-c2ccc(SC)cc2)oc1C | -10.6 | 2.6 | -20.4 | -3.8 | 3.9 | 22.9
CCOC(=O)c1ccc(NC(=O)Oc2ccccc2)cc1 | -63.2 | -50.8* | -4.8 | -2.7 | -3.8 | 28.3
O=C(COc1ccccc1)NCC(=O)Nc1cccc2ccccc12 | 5.4 | -4.3 | -12.8 | 1.0 | -0.7 | 13.8
COc1cccc(C(=O)NCCS(=O)(=O)NCc2ccccn2)c1 | 3.3 | -4.2 | · | -3.4 | 10.5 | 11.4
O=C(NCC(c1ccco1)N1CCCC1)c1cc2ccccc2s1 (stereo not given) | · | · | · | · | -15.6 | -4.7
Cn1cnc([N+](=O)[O-])c1S(=O)(=O)c1ccc(Cl)cc1 | 150.5* | 127.3 | 12.4 | 35.7 | · | ·
O=C(O)c1cccc(Cn2c(Cl)c(/C=N/NC(=O)c3ccc(O)cc3)sc2=O)c1 | 18.6 | 5.5 | -4.2 | -7.0 | -2.7 | 9.7
Cc1ccc(NCc2nnc(SCC(N)=O)o2)c(C)c1 | -10.1 | -1.9 | -1.2 | -13.3 | -21.9 | -9.9
C/C(CC(=O)Nc1ccc(C)c(Cl)c1)=N\NC(=O)c1ccccn1 | 205.6* | 135.8 | 11.2 | 3.8 | -20.2 | -20.7
CS(=O)(=O)N1CCc2cc(C(=O)N3CCCC3)ccc21 | -9.3 | -8.5 | -7.0 | -7.8 | -10.3 | 12.7
Cc1ccc(O)c(NC2=C(Cl)C(=O)N(Cc3ccccc3)C2=O)c1 | 14.7 | 19.2 | 0.6 | 58.1* | · | ·

From PubChem BioAssay
